ChEMBL document CHEMBL4052594, “Discovery of Pyrrolidine-Containing GPR40 Agonists: Stereochemistry Effects a Change in Binding Mode” (J Med Chem, 2017)
Calls of active or inactive are those of the source. The calls are words filed in the database; no cut-off is given here.

Key:
[1] = Clearance in CD-1 mouse at 0.2 mg/kg, iv by LC-MS/MS analysis; format: ADME, organism-based; conditions: in vivo
Rattus norvegicus [2] = assay: Toxicity in rat assessed as effect on heart rate at 80 mg/kg administered as single dose; format: organism-based; conditions: in vivo
Summary of the method: (§1)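 Male rats fitted with telemetry received a single 80 mg/kg dose. Heart rate and blood pressure recorded by telemetry; locomotor activity monitored.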

[3] = target: T1, Free fatty acid receptor 1 (Homo sapiens, UniProt O14842); assay: Agonist activity at human GPR40 expressed in CHO-A12 cells assessed as increase in intracellular calcium flux measured for 100 secs by FLIPR assay; format: functional, cell-based
T1 sequence (O14842 whole entry): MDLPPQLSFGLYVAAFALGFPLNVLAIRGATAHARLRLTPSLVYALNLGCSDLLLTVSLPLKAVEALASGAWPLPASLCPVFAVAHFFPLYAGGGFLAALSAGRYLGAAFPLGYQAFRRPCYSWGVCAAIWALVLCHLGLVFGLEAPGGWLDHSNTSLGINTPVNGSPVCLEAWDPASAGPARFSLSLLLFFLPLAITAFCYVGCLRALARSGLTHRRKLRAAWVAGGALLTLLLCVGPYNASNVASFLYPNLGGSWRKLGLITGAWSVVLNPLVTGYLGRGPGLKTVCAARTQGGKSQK

[4] = target: Free fatty acid receptor 1 (Mus musculus) (UniProt Q76JU9); assay: Agonist activity at GPR40 in C57BL/6J mouse primary pancreatic islets assessed as increase in glucose-stimulated insulin secretion after 1 hr by ELISA
Sequence of Free fatty acid receptor 1 (Mus musculus) (Q76JU9 whole entry): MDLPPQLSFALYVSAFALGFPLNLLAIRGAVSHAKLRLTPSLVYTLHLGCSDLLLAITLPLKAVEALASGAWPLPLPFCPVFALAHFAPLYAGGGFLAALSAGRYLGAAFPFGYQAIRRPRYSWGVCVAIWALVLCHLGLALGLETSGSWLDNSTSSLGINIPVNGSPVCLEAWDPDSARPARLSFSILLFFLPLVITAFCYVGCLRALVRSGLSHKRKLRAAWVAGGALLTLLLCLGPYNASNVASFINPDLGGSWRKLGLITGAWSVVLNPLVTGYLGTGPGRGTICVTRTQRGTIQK
Summary of the method: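 Primary islets isolated from mice; insulin secretion measured across 0.016-2.0 µM compound to assess glucose-stimulated insulin secretion.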

Cytochrome P450 3A4 = Cytochrome P450 3A4 (Homo sapiens, UniProt P08684); assay: Inhibition of CYP3A4 (unknown origin); format: ADME
Sequence of Cytochrome P450 3A4 (P08684 whole entry): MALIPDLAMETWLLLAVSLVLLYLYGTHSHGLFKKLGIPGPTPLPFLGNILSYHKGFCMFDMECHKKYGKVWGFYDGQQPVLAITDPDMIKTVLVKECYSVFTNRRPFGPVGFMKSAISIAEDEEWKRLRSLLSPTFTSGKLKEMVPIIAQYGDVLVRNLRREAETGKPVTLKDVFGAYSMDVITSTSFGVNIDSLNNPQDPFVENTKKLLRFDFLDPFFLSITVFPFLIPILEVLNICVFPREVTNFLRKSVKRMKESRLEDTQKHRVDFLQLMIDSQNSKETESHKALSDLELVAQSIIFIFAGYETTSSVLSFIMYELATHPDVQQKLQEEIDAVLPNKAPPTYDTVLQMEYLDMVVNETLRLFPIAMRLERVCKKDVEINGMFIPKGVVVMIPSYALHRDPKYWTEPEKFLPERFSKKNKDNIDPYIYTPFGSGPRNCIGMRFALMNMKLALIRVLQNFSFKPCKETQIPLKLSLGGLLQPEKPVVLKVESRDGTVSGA

[5] = Half life in cynomolgus monkey liver microsomes; format: ADME, Macaca fascicularis, microsome
PPARgamma = target: T2, PPARgamma (Homo sapiens, UniProt P37231); assay: Transactivation of human Gal4 fused PPARgamma-LBD expressed in HEK293 cells at 4.8 uM after 18 hrs by luciferase reporter gene assay relative to […]; format: cell-based; conditions: HEK293 cells expressing Gal4-fused human PPARgamma-LBD
T2 sequence (P37231 whole entry): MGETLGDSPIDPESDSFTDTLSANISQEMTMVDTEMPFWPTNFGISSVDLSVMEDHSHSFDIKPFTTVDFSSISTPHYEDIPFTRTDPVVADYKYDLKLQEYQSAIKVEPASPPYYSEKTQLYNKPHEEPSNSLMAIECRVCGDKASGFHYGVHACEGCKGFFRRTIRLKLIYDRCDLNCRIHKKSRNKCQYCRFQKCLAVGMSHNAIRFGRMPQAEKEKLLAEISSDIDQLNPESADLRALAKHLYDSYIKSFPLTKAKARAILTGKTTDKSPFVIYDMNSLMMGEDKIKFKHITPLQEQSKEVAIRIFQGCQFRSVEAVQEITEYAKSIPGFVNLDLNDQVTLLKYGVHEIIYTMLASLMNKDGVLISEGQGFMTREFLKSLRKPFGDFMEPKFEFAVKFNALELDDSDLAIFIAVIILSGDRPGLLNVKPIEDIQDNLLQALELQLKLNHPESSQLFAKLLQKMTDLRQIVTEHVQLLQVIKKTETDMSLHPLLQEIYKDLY

[6] = target: T1, Free fatty acid receptor 1; assay: Intrinsic activity at human GPR40 transfected in HEK293 cells assessed as induction of cAMP accumulation at 16.7 uM incubated for 30 to 45 mins by HTRF assay relative to […]; format: functional, cell-based
[7] = target: Free fatty acid receptor 1 (Mus musculus) (UniProt Q76JU9); assay: Intrinsic activity at mouse GPR40 expressed in CHO-A12 cells assessed as increase in intracellular calcium flux at 8.3 uM measured for 100 secs by FLIPR assay […]; format: functional, cell-based
[8] = target: T3, Peroxisome proliferator-activated receptor gamma (Homo sapiens, UniProt P37231); assay: Binding affinity to PPARgamma (unknown origin); format: ADME
T3 sequence (P37231 whole entry): T2 sequence (P37231 whole entry)

[9] = target: T4, Free fatty acid receptor 1 (Mus musculus, UniProt Q76JU9); assay: Agonist activity at GPR40 in mouse STC1 cells assessed as induction of GLP-1 secretion measured after 1 hr by HTRF assay; format: cell-based
T4 sequence (Q76JU9 whole entry): as the sequence (Q76JU9 whole entry) above

[10] = target: T5, Peroxisome proliferator-activated receptor gamma (Mus musculus, UniProt P37238); assay: Agonist activity at PPARgamma in mouse 3T3L1 cells assessed as increase in insulin induced adipocyte differentiation by measuring free glycerol levels at 3 uM; format: cell-based
T5 sequence (P37238 whole entry): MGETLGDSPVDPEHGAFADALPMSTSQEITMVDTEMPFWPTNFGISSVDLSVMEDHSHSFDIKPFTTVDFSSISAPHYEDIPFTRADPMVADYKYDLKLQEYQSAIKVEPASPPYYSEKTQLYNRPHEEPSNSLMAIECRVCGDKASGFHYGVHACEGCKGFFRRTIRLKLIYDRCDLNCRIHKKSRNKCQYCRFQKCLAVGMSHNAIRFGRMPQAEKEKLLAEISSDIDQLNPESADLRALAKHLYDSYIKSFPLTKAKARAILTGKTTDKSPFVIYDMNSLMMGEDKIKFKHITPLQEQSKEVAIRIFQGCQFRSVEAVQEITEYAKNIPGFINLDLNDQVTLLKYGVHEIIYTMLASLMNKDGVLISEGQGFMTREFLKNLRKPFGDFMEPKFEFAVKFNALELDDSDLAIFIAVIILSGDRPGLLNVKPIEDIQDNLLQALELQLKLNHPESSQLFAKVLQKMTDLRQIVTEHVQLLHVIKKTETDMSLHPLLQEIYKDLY
Summary of the method: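 3T3L1 cells incubated with compound at 3 µM; free glycerol levels measured as a marker of PPARγ-mediated adipocyte differentiation.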

[11] = Half life in human liver microsomes; format: ADME, microsome
[12] = target: T1, Free fatty acid receptor 1; assay: Potentiation of DHA-induced agonist activity at human GPR40 inducibly expressed in HEK293 cells assessed as increase in intracellular calcium flux at 3 nM measured for 100 secs by FLIPR assay; format: functional, cell-based
Summary of the method: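 Ca2+ FLIPR concentration-response to DHA in inducible hGPR40 cells, alone or with fixed added test compound (3 nM or 10 nM); curve shift assessed.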

[13] = Fraction unbound in human plasma; format: ADME, cell-free
[14] = target: T3, Peroxisome proliferator-activated receptor gamma; assay: Transactivation of human Gal4 fused PPARgamma-LBD expressed in HEK293 cells after 18 hrs by luciferase reporter gene assay; format: cell-based
Summary of the method: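 Gal4 gene reporter transactivation assay for PPARγ; EC50 and Ymax reported.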

[15] = target: T1, Free fatty acid receptor 1; assay: Agonist activity at human GPR40 transfected in HEK293 cells assessed as induction of cAMP accumulation incubated for 30 to 45 mins by HTRF assay; format: functional, cell-based
[16] = Oral bioavailability in C57BL6 mouse at 0.5 mg/kg; format: ADME, organism-based; conditions: in vivo
Rattus norvegicus [17] = assay: Toxicity in rat assessed as induction of hyperactivity at 80 mg/kg administered as single dose; format: organism-based; conditions: in vivo; summary of the method: as §1
[18] = Fraction unbound in mouse plasma; format: ADME, cell-free
[19] = Volume of distribution at steady state in CD-1 mouse at 0.2 mg/kg, iv by LC-MS/MS analysis; format: ADME, organism-based; conditions: in vivo, read-out: Vdss
Rattus norvegicus [20] = assay: Toxicity in rat assessed as effect on mean arterial blood pressure at 80 mg/kg administered as single dose; format: organism-based; conditions: in vivo; summary of the method: as §1
Mus musculus [21] = assay: Decrease in blood glucose level in C57BL/6J mouse at 0.3 mg/kg, po administered 1 hr prior to glucose challenge measured up to 120 mins by oral glucose tolerance test; format: functional, organism-based
Summary of the method: (§2)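 C57BL/6J mice dosed orally at 0.3 or 1 mg/kg 1 h before an oral glucose bolus. Plasma glucose sampled at -60, -20, 0, 20, 40, 60 and 120 min; glucose AUC0-120 expressed relative to vehicle.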

[22] = Terminal half life in CD-1 mouse at 0.2 mg/kg, iv by LC-MS/MS analysis; format: ADME, organism-based; conditions: in vivo, read-out: beta t1/2 (converted)
[23] = target: T4, Free fatty acid receptor 1; assay: Agonist activity at mouse GPR40 expressed in CHO-A12 cells assessed as increase in intracellular calcium flux measured for 100 secs by FLIPR assay; format: functional, cell-based
Mus musculus [24] = assay: Antidiabetic activity in C57BL/6J mouse assessed as change in plasma glucose AUC (0 to 120 mins) at 1 mg/kg, po administered 1 hr prior to glucose challenge by oral glucose tolerance test; format: functional; summary of the method: as §2
[25] = Half life in mouse liver microsomes; format: ADME, microsome

COc1ccc(F)c(-c2ccc(Cc3ccc(N4C[C@H](C(F)(F)F)C[C@@H]4CC(=O)O)cc3)c(C)c2)c1
clearance [1]: 0.2 mL/min/kg | Activity (Rattus norvegicus [2]): Non-Toxic | EC50 [3]: 110 nM | Activity [4]: Dose-dependent effect | IC50 (Cytochrome P450 3A4): 1700 nM | half-life [5]: > 2 h | Emax at 18 h, 4.8 µM (PPARgamma): 40% | Intrinsic activity [6]: 140% | Intrinsic activity [7]: 210% | Activity [8]: 1.6 µM | EC50 [9]: 330 nM | Activity [10]: Active | half-life [11]: > 2 h | Activity [12]: Active | fraction unbound [13]: 0.001 | EC50 [14]: 4400 nM | EC50 [15]: 210 nM | bioavailability [16]: 83% | Activity (Rattus norvegicus [17]): Toxic | fraction unbound [18]: 0.011 | Vd [19]: 0.1 L/kg | Activity (Rattus norvegicus [20]): Non-Toxic | Activity (Mus musculus [21]): inactive | half-life [22]: 7 h | EC50 [23]: 54 nM | Activity (Mus musculus [24]): 39% | half-life [25]: > 2 h
